These results are taken from PMC7306618 (CPT: Pharmacometrics & Systems Pharmacology, 2020).

The test system of data set [1] is Madin‐Darby Canine Kidney (MDCK) cell monolayer. Description: MDCK cell monolayer apparent permeability. It is filed as in vitro ADME. As to conditions: molar ratio H‐β‐CD to fenebrutinib 46:1. In short, it runs like this:
(§1)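 Apparent permeability of test compound measured across MDCK monolayers alone and at various H‐β‐CD concentrations. These included a 46:1 H‐β‐CD:compound molar ratio, matching ~8 g H‐β‐CD per oral-solution dose with a 100 mg tablet. Change expressed relative to no H‐β‐CD. MDCK Papp was also scaled (scalar 3.9) to human jejunal Peff.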

Data set [2] can be described thus: MDCK cell monolayer apparent permeability. It is filed as in vitro ADME, Canine. As to conditions: dog, MDCK. In short, it runs like this:
as §1

Data set [3] has as its target T1, human BCRP (Homo sapiens, UniProt Q9UNQ0).
T1 sequence (Q9UNQ0 1-655): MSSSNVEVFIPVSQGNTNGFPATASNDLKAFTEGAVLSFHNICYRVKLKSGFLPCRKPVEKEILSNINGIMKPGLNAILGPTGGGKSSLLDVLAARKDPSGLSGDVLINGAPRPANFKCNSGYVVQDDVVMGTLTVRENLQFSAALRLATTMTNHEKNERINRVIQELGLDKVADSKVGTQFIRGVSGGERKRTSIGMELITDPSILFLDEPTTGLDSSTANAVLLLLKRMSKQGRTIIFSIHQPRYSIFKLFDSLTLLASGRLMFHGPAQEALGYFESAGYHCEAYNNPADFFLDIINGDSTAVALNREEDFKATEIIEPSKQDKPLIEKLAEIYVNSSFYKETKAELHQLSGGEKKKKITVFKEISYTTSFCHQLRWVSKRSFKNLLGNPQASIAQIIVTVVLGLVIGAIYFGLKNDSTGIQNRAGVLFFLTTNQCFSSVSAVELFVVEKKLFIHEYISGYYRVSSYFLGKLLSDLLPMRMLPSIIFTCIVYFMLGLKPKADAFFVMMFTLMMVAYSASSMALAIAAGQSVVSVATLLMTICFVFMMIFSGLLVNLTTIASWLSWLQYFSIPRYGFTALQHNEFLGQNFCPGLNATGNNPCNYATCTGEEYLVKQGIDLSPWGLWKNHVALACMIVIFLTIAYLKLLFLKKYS
Kind of data set: Inhibition of BCRP-mediated efflux in MDCKII cells. It is filed as cell-based. In short, it runs like this:
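Unbound inhibition constants (OATP1B1/1B3 uptake; BCRP efflux) derived as in vitro IC50/2, then corrected by plasma unbound fraction. This was done because the unbound fraction in the transporter incubation was not measured. Values served as gut and liver transporter inputs to the PBPK model.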

Data set [4] is described as follows: Phase I PK of fenebrutinib. It is filed as in vivo, human. The procedure, abridged: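 Oral dosing in phase I studies as solution, capsule (single and multiple-day) and 200 mg tablet. Plasma concentration–time data were used to estimate total clearance and apparent steady-state volume of distribution (Vss/F).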
The target in data set [5] is T1, human BCRP. As to conditions: read-out: IC50 BCRP‐mediated efflux; cited from earlier work.
Data set [6] is classed as in vivo, dogs. As to conditions: dog, oral tablets, co‐administration with H‐β‐CD.
Data set [7] in a line: Human mass balance study. It counts as in vivo.
Data set [8] in a line: Free fraction in plasma and blood/plasma partition ratio. It counts as in vitro ADME.
The nature of data set [9]: Fenebrutinib PBPK model parameters. Also on record: species or system human.
The subject of data set [10] is OATP1B. The note with it: rosuvastatin + fenebrutinib vs rosuvastatin alone; cited from earlier work.
The nature of data set [11]: Fenebrutinib–H‐β‐CD complexation in vitro. It counts as physicochemical. As to conditions: estimated from in vitro experiment.
The subject of data set [12] is CYP3A. The note with it: time‐dependent inhibition, cited from earlier work.
A short description of data set [13]: Physicochemical properties of fenebrutinib.
The subject of data set [14] is CYP3A. Kind of data set: Clinical DDI study Part 4: effect of itraconazole on fenebrutinib PK. It counts as in vivo, human. The note with it: 200 mg itraconazole solution once daily × 8 days; fenebrutinib 100 mg.
The subject of data set [15] is OATP1B1/3 and BCRP. As to conditions: fenebrutinib 200 mg twice daily for 10 days; cited from earlier work.

Several values for one entry are separate records, joined by “and”; a condition that tells them apart may be missing. Identical values can stand only once.

By Papp is commonly meant the rate of passage across a membrane or cell layer, normalised by area and donor concentration. The term Vd/F denotes the volume of distribution divided by bioavailability. As a reminder, the IC50 is the midpoint of a concentration-inhibition curve. One may read the clearance as a measure of how efficiently the substance is removed, as volume per time. Low values mean a low capacity for elimination, high ones a high capacity for elimination. In general, logP refers to a log measure of how a compound divides between an organic and an aqueous phase. Low readings indicate lower lipophilicity, high ones higher lipophilicity. As for `C[C@H]1CN(C2COC2)CCN1c1ccc(Nc2cc(-c3ccnc(N4CCn5c(cc6c5CC(C)(C)C6)C4=O)c3CO)cn(C)c2=O)nc1` [fenebrutinib], in [1], the “Decrease in Papp relative to that without H‐β‐CD” value is reported as ~ 15 fold. The Papp in data set [2] stood at 15.1 ×10⁻⁶ cm/s. Besides, the Ki in data set [3] is 0.926 µM; in data set [12] (read-out: CYP3A TDI K I (apparent)), 7.9 µM. Also, the CL/F in data set [4] (estimated from phase I PK data) is recorded as ~ 80 L/hour. In data set [4] (human, plasma, oral), this compound showed a Vd/F of roughly 13.4 L/kg. For the same compound, in data set [5], the IC50 is 9.4 µM. In [6], the “Apparent rate and extent of absorption in the presence of H‐β‐CD” value was “substantially decreased”. Also, the “Share of elimination through metabolic pathway (f m)” value in data set [7] is on record as greater than 90%. In addition, the B/P in [8] is 0.61. Moreover, in data set [9] (assigned in model), the “Hepatic clearance as share of total CL” value is recorded as ~ 95%. In data set [9] (human), the clearance is 18.3 mL/min. Moreover, the “Effect of multiple doses on plasma concentration‐time profiles of CP‐I and CP‐III” value in data set [10] is “comparable”. In data set [11], the “Kcomplex with H‐β‐CD” value was 27000 M⁻¹. In data set [12], the “CYP3A TDI K inact” value was 0.684 h⁻¹. Besides, the CYP3A k inact in data set [12] was 0.0114 min⁻¹. Moreover, in data set [13] (diprotic base), the “pK a1” value is 5. For the same compound, the “pK a2” value in data set [13] (diprotic base) turned out to be 3.7. This compound also came in with a log partition coefficient (logP) in data set [13] (octanol/water) of 3.3. Moreover, the pH solubility profile came out at 35.9 in data set [13] (pH 2.3); 5.67 in data set [13] (pH 2.6); 1.44 in [13] (pH 3.0); 0.032 in data set [13] (pH 3.8); 0.001 in data set [13] (pH 5.0); 0.001 in data set [13] (pH 6.1). Also, the “Observed change in Tmax with itraconazole” value in [14] is recorded as “delay”. The “Observed decrease in Cmax with itraconazole” value in [14] is ~ 11% and 11%. In addition, the “Observed increase in AUC0‐t with itraconazole” value in data set [14] is 2.28 fold and ~ 2.3 fold.
Turning to `CC(C)c1nc(N(C)S(C)(=O)=O)nc(-c2ccc(F)cc2)c1/C=C/[C@@H](O)C[C@@H](O)CC(=O)O` [rosuvastatin], in data set [15], the “Observed increase in AUC0–t with fenebrutinib” value is recorded as roughly 2.6 fold and the “Observed increase in Cmax with fenebrutinib” value is on record as ~ 5 fold.
